ChEMBL document CHEMBL1806437, “Design, synthesis and antileishmanial in vitro activity of new series of chalcones-like compounds: a molecular hybridization approach” (Bioorg Med Chem, 2011)

Columns and labels:
Leishmania amazonensis = assay: Antileishmanial activity against Leishmania amazonensis MHOM/IFLA/BR/67/PH8 promastigotes after 72 hrs by cell counting using Neubauer chamber; assay type: functional, organism-based; details: MHOM/IFLA/BR/67/PH8, 72 h
How it was run: (§1)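 Log-phase promastigotes seeded at 1 × 10⁶ parasites/mL in Schneider's Drosophila medium with 20% FBS, streptomycin and penicillin (100 U/mL), 26 °C, with or without a range of compound concentrations; Glucantime and amphotericin B as reference controls. At 72 h cells fixed in citric acid/NaCl/formalin isotonic solution and counted microscopically; IC50/72 h by probit regression.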

Leishmania chagasi = assay: Antileishmanial activity against Leishmania chagasi MCAN/BR/99/JP15 promastigotes after 72 hrs by cell counting using Neubauer chamber; assay type: functional, organism-based; details: MCAN/BR/99/JP15, 72 h; how it was run: as §1

| IC50 (Leishmania amazonensis) [µM] | IC50 (Leishmania chagasi) [µM] | SMILES |
| --- | --- | --- |
| 7.65 | 10.1 | C=C(C(=O)Oc1ccccc1C(=O)OC)C(O)c1ccccc1[N+](=O)[O-] (configuration not stated) |
| 22.9 | 40.6 | C=C(C(=O)Oc1ccccc1C(=O)OC)C(O)c1cccc([N+](=O)[O-])c1 (configuration not stated) |
| 11.3 | 57.3 | C=C(C(=O)Oc1ccccc1C(=O)OC)C(O)c1ccc([N+](=O)[O-])cc1 (configuration not stated) |
| 23.8 | 33.4 | C=C(C(=O)Oc1ccccc1C(=O)OC)C(O)c1ccncc1 (configuration not stated) |
| 31.2 | 38.7 | C=C(C(=O)Oc1ccccc1C(=O)OC)C(O)c1cccnc1 (configuration not stated) |
| 22 | 43 | C=C(C(=O)Oc1ccccc1C(=O)OC)C(O)c1ccc(Br)cc1 (configuration not stated) |
| 9 | 41.4 | C=C(C(=O)Oc1ccccc1C(=O)OC)C(O)c1ccc2ccccc2c1 (configuration not stated) |
| 22.4 | 49.1 | C=C(CCC(=O)Oc1ccccc1C(=O)OC)C(=O)Oc1ccccc1C(=O)OC |
| 0.12 | 0.69 | C[C@@H]1[C@H](O)[C@@H](C)/C=C/C=C/C=C/C=C/C=C/C=C/C=C/[C@H](O[C@@H]2O[C@H](C)[C@@H](O)[C@H](N)[C@@H]2O)C[C@@H]2O[C@](O)(C[C@@H](O)C[C@@H](O)[C@H](O)CC[C@@H](O)C[C@@H](O)CC(=O)O[C@H]1C)C[C@H](O)[C@H]2C(=O)O [AMPHOTERICIN B] |
| 108 | 119 | C=CC(=O)Oc1ccccc1C(=O)OC [METHYL SALICYLATE ACRYLIC ESTER] |
| 228 | 261 | COC(=O)c1ccccc1O [METHYL SALICYLATE] |
